Results as given in ChEMBL document CHEMBL4049407, “Positional Scanning Identifies the Molecular Determinants of a High Affinity Multi-Leucine Inhibitor for Furin and PACE4” (J Med Chem, 2017).
Active and inactive are the calls of the source. No rule for the calls is given here. Peptide text beside a SMILES is read from it. * marks the point of attachment. NH(4-amidinobenzyl) = N=C(N)c1ccc(CN*)cc1

Legend:
Homo sapiens = species: Homo sapiens; experiment: Selectivity index, ratio of Ki for recombinant human furin expressed in drosophila S2 cells to Ki for recombinant human PACE4 expressed in drosophila S2 cells; assay type: cell-based
In short: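 Ratio Ki(furin)/Ki(PACE4). […] PACE4 buffer was BisTris pH 6.5; furin buffer was HEPES pH 7.5, or BisTris pH 6.5 for His peptides. Ki fitted by Morrison equation from three independent experiments.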

[1] = molecular target: T1, Proprotein convertase subtilisin/kexin type 6 (Homo sapiens, UniProt P29122); experiment: Inhibition of recombinant human PACE4 expressed in drosophila S2 cells using pyrGlu-Arg-Thr-Lys-Arg-7-amido-4-methylcoumarin as substrate after 60 mins by spectrofluorometry method; assay type: cell-based
T1 sequence (P29122 whole entry): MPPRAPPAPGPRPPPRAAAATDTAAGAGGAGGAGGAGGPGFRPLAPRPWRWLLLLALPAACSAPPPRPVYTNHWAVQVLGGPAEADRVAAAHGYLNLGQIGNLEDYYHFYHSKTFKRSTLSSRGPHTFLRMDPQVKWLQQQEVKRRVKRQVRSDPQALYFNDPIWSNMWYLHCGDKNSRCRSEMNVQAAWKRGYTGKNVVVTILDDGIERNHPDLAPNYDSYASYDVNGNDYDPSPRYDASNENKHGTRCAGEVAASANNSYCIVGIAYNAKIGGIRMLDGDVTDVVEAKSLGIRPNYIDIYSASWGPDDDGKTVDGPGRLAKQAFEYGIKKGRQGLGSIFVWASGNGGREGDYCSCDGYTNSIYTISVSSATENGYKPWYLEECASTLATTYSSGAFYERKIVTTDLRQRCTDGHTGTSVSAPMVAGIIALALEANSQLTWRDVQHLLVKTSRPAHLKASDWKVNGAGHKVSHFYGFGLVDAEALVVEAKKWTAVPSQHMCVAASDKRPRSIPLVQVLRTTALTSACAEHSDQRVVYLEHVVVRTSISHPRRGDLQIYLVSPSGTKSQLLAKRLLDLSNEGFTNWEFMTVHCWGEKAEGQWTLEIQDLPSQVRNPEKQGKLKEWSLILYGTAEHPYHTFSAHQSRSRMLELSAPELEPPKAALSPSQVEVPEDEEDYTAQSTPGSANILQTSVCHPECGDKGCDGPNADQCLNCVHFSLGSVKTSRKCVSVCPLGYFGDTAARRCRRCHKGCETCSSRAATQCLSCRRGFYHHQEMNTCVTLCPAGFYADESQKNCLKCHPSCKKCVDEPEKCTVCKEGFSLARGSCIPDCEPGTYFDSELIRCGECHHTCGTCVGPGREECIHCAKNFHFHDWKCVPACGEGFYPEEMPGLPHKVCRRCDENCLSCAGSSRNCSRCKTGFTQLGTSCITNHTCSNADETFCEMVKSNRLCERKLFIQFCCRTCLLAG
In short: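 Human recombinant purified PACE4 at 2 units/100 µL (20.18 nM), in 20 mM BisTris pH 6.5, 1 mM CaCl2, 1.8 mg/mL BSA. Substrate 100 µM, KM 4.035 µM. Inhibitor 1 nM to 10 µM; 60 min at 37°C. Fluorescence ex 370 / em 460 nm. Ki by Morrison tight-binding equation; three independent experiments, mean ± SD.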

DU-145 = experiment: Antiproliferative activity against human DU145 cells assessed as reduction in metabolic activity at 25 to 100 uM after 72 hrs by MTT assay; assay type: functional, cell-based
In short: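 First-pass MTT screen of each library peptide on DU145 cells (RPMI 1640, 5% FBS, 1500 cells/well, poly-L-lysine plates). Peptides added 24 h after seeding at 25, 50 and 100 µM in fresh serum medium for 72 h. MTT 1 mg/mL for 4 h; 2-propanol HCl solubilisation. Activity normalised to water vehicle. Mean ± SEM of at least two independent experiments.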

Furin = Furin (Homo sapiens, UniProt P09958); experiment: Inhibition of recombinant human furin expressed in drosophila S2 cells using pyrGlu-Arg-Thr-Lys-Arg-7-amido-4-methylcoumarin as substrate after 60 mins by spectrofluorometry method; assay type: cell-based
Sequence of Furin (P09958 whole entry): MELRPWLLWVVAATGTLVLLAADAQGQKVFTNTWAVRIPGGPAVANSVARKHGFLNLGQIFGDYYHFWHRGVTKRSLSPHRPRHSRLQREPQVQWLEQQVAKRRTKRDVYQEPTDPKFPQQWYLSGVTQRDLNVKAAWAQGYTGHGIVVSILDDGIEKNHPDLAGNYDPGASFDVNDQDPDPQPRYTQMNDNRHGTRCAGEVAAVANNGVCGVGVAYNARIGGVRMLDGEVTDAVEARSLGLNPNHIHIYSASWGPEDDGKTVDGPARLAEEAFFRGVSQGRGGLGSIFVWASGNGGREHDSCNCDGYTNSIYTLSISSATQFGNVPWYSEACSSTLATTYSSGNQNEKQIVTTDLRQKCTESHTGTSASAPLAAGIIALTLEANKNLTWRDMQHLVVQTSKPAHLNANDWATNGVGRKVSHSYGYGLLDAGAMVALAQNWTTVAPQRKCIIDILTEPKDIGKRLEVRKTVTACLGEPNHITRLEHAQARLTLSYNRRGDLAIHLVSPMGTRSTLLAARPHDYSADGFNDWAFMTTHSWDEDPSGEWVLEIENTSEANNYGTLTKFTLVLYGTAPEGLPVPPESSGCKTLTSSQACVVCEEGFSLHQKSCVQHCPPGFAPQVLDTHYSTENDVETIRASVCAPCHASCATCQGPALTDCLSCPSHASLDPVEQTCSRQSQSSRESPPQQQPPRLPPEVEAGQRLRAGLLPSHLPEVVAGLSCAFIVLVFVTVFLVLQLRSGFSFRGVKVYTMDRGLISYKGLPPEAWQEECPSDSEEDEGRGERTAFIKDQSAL
In short: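 Human recombinant purified furin at 2 units/100 µL (0.54 nM), in 100 mM HEPES pH 7.5, 1 mM CaCl2, 1 mM β-mercaptoethanol, 1.8 mg/mL BSA. His-containing peptides run instead in 20 mM BisTris pH 6.5 with the same additives. Substrate 100 µM, KM 5.04 µM. Inhibitor 1 nM to 10 µM; 60 min at 37°C. Fluorescence ex 370 / em 460 nm. Ki by Morrison equation; triplicate experiments, mean ± SD.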

Compound	Ki [1] [nM]	Ki (Furin) [nM]	Ratio Ki (Homo sapiens)	Activity (DU-145)
CC(=O)N[C@@H](CC(C)C)C(=O)N[C@@H](CC(C)C)C(=O)N[C@@H](CC(C)C)C(=O)NCC(=O)N[C@@H](CCCNC(=N)N)C(=O)N[C@H](C(=O)N[C@@H](CCCCN)C(=O)NCc1ccc(C(=N)N)cc1)C(C)C (Ac-LLLGRVK-{NH(4-amidinobenzyl)})	18	12	0.7	inactive
CC(=O)N[C@@H](CC(C)C)C(=O)N[C@@H](Cc1ccc(O)cc1)C(=O)N[C@@H](CC(C)C)C(=O)N[C@@H](CC(C)C)C(=O)N[C@@H](CCCNC(=N)N)C(=O)N[C@H](C(=O)N[C@@H](CCCCN)C(=O)NCc1ccc(C(=N)N)cc1)C(C)C (Ac-LYLLRVK-{NH(4-amidinobenzyl)})	4	3	0.8	inactive
CC(=O)N[C@@H](CC(C)C)C(=O)N[C@@H](CC(C)C)C(=O)N[C@@H](CC(=O)O)C(=O)N[C@@H](CC(C)C)C(=O)N[C@@H](CCCNC(=N)N)C(=O)N[C@H](C(=O)N[C@@H](CCCCN)C(=O)NCc1ccc(C(=N)N)cc1)C(C)C (Ac-LLDLRVK-{NH(4-amidinobenzyl)})	140	140	1	inactive
CC(=O)N1CCC[C@H]1C(=O)N[C@@H](CC(C)C)C(=O)N[C@@H](CC(C)C)C(=O)N[C@@H](CC(C)C)C(=O)N[C@@H](CCCNC(=N)N)C(=O)N[C@H](C(=O)N[C@@H](CCCCN)C(=O)NCc1ccc(C(=N)N)cc1)C(C)C (Ac-PLLLRVK-{NH(4-amidinobenzyl)})	3	1.1	0.4	inactive
CC(=O)N[C@@H](CC(C)C)C(=O)N[C@@H](CC(C)C)C(=O)N[C@@H](C)C(=O)N[C@@H](CC(C)C)C(=O)N[C@@H](CCCNC(=N)N)C(=O)N[C@H](C(=O)N[C@@H](CCCCN)C(=O)NCc1ccc(C(=N)N)cc1)C(C)C (Ac-LLALRVK-{NH(4-amidinobenzyl)})	30	11	0.4	inactive
CC(=O)N[C@@H](CC(C)C)C(=O)N[C@@H](CC(C)C)C(=O)N[C@@H](CCC(=O)O)C(=O)N[C@@H](CC(C)C)C(=O)N[C@@H](CCCNC(=N)N)C(=O)N[C@H](C(=O)N[C@@H](CCCCN)C(=O)NCc1ccc(C(=N)N)cc1)C(C)C (Ac-LLELRVK-{NH(4-amidinobenzyl)})	60	50	0.8	inactive
CC(=O)N[C@@H](CC(C)C)C(=O)N[C@@H](CCC(=O)O)C(=O)N[C@@H](CC(C)C)C(=O)N[C@@H](CC(C)C)C(=O)N[C@@H](CCCNC(=N)N)C(=O)N[C@H](C(=O)N[C@@H](CCCCN)C(=O)NCc1ccc(C(=N)N)cc1)C(C)C (Ac-LELLRVK-{NH(4-amidinobenzyl)})	51	23	0.5	inactive
CC(=O)NCC(=O)N[C@@H](CC(C)C)C(=O)N[C@@H](CC(C)C)C(=O)N[C@@H](CC(C)C)C(=O)N[C@@H](CCCNC(=N)N)C(=O)N[C@H](C(=O)N[C@@H](CCCCN)C(=O)NCc1ccc(C(=N)N)cc1)C(C)C (Ac-GLLLRVK-{NH(4-amidinobenzyl)})	3	3	1	inactive
CC(=O)N[C@@H](CC(C)C)C(=O)N[C@@H](CC(=O)O)C(=O)N[C@@H](CC(C)C)C(=O)N[C@@H](CC(C)C)C(=O)N[C@@H](CCCNC(=N)N)C(=O)N[C@H](C(=O)N[C@@H](CCCCN)C(=O)NCc1ccc(C(=N)N)cc1)C(C)C (Ac-LDLLRVK-{NH(4-amidinobenzyl)})	80	50	0.6	inactive
CSCC[C@H](NC(=O)[C@H](CC(C)C)NC(C)=O)C(=O)N[C@@H](CC(C)C)C(=O)N[C@@H](CC(C)C)C(=O)N[C@@H](CCCNC(=N)N)C(=O)N[C@H](C(=O)N[C@@H](CCCCN)C(=O)NCc1ccc(C(=N)N)cc1)C(C)C (Ac-LMLLRVK-{NH(4-amidinobenzyl)})	5	3	0.6	inactive
CC(=O)N[C@@H](CC(C)C)C(=O)N[C@@H](CC(C)C)C(=O)N[C@@H](CC(N)=O)C(=O)N[C@@H](CC(C)C)C(=O)N[C@@H](CCCNC(=N)N)C(=O)N[C@H](C(=O)N[C@@H](CCCCN)C(=O)NCc1ccc(C(=N)N)cc1)C(C)C (Ac-LLNLRVK-{NH(4-amidinobenzyl)})	18	13	0.7	inactive
CC(=O)N[C@@H](CC(C)C)C(=O)N[C@@H](CC(C)C)C(=O)N[C@@H](CC(C)C)C(=O)N[C@@H](CC(=O)O)C(=O)N[C@@H](CCCNC(=N)N)C(=O)N[C@H](C(=O)N[C@@H](CCCCN)C(=O)NCc1ccc(C(=N)N)cc1)C(C)C (Ac-LLLDRVK-{NH(4-amidinobenzyl)})	400	260	0.6	inactive

Now those with a lower Ki [1], led by results:

Ki [1] [nM]	Ki (Furin) [nM]	Compound	Ratio Ki (Homo sapiens)	Activity (DU-145)
1	1.7	CC(=O)N[C@@H](CC(C)C)C(=O)N[C@H](C(=O)N[C@@H](CC(C)C)C(=O)N[C@@H](CC(C)C)C(=O)N[C@@H](CCCNC(=N)N)C(=O)N[C@H](C(=O)N[C@@H](CCCCN)C(=O)NCc1ccc(C(=N)N)cc1)C(C)C)[C@@H](C)O (Ac-LTLLRVK-{NH(4-amidinobenzyl)})	1.7	inactive
1.3	1.8	CC(=O)N[C@@H](Cc1cnc[nH]1)C(=O)N[C@@H](CC(C)C)C(=O)N[C@@H](CC(C)C)C(=O)N[C@@H](CC(C)C)C(=O)N[C@@H](CCCNC(=N)N)C(=O)N[C@H](C(=O)N[C@@H](CCCCN)C(=O)NCc1ccc(C(=N)N)cc1)C(C)C (Ac-HLLLRVK-{NH(4-amidinobenzyl)})	1.4	inactive
0.4	0.9	CC(=O)N[C@@H](CC(C)C)C(=O)N[C@@H](CC(C)C)C(=O)N[C@@H](CC(C)C)C(=O)N[C@@H](Cc1cnc[nH]1)C(=O)N[C@@H](CCCNC(=N)N)C(=O)N[C@H](C(=O)N[C@@H](CCCCN)C(=O)NCc1ccc(C(=N)N)cc1)C(C)C (Ac-LLLHRVK-{NH(4-amidinobenzyl)})	2.3	inactive
1.7	3	CC(=O)N[C@@H](CC(C)C)C(=O)N[C@@H](CC(C)C)C(=O)N[C@@H](CC(C)C)C(=O)N[C@@H](CC(N)=O)C(=O)N[C@@H](CCCNC(=N)N)C(=O)N[C@H](C(=O)N[C@@H](CCCCN)C(=O)NCc1ccc(C(=N)N)cc1)C(C)C (Ac-LLLNRVK-{NH(4-amidinobenzyl)})	1.8	inactive
2.8	4.5	CC(=O)N[C@@H](CC(C)C)C(=O)N[C@@H](CC(C)C)C(=O)N[C@@H](CC(C)C)C(=O)N[C@H](C(=O)N[C@@H](CCCNC(=N)N)C(=O)N[C@H](C(=O)N[C@@H](CCCCN)C(=O)NCc1ccc(C(=N)N)cc1)C(C)C)[C@@H](C)O (Ac-LLLTRVK-{NH(4-amidinobenzyl)})	1.6	inactive
